Source: ChEMBL document CHEMBL1145412, “Impact of the 3,6,9-trioxadecyloxy group on desazadesferrithiocin analogue iron clearance and organ distribution” (J Med Chem, 2007)

How the values were obtained:
Kidney [1] = assay: Distribution in kidney in non-iron overloaded Sprague-Dawley rat at 300 umol/kg, sc after 1 hr; assay type: ADME, organism-based; conditions: in vivo
Method in brief: (§1)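 Tissue distribution: rats dosed once sc at 300 µmol/kg. Plasma, kidney, liver, heart and pancreas sampled at 0.5, 1, 2 and 4 h. Plasma chelator reported in µM and tissue levels as nmol compound per g wet weight. n = 3 per time point.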

Sapajus apella [2] = assay: Iron-clearing efficiency in iron-loaded Cebus apella assessed as excretion in urine at 75 umol/kg, po relative to control; assay type: functional
Method in brief: (§2)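 Iron-loaded Cebus apella monkeys given the chelator orally, prepared as for rats except some solubilized in 40% Cremophor RH-40/water. Feces and urine collected at 24 h intervals from 4 d before to 5 d after dosing; iron by flame AAS. Efficiency = (2-day post-drug iron output minus 4-day pre-drug mean) / theoretical 2:1 output, %. Stool/urine split given. Mean ± SEM.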

Kidney [3] = assay: Distribution in kidney in non-iron overloaded Sprague-Dawley rat at 300 umol/kg, sc after 4 hrs; assay type: ADME, organism-based; conditions: in vivo; method in brief: as §1
Sapajus apella [4] = assay: Iron-clearing efficiency in iron-loaded Cebus apella assessed as excretion in stool at 75 umol/kg, po relative to control; assay type: functional; method in brief: as §2
Rattus norvegicus [5] = assay: Iron-clearing efficiency in non-iron overloaded Sprague-Dawley rat assessed as excretion in urine at 300 umol/kg, po relative to control; assay type: functional
Method in brief: (§3)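 Male Sprague-Dawley rats (400-450 g), bile-duct cannulated and not iron overloaded, given one oral 300 µmol/kg dose. Given in water, as monosodium salt (1 equiv NaOH) or in 40% Cremophor. Bile collected every 3 h for up to 48 h and urine every 24 h; iron by flame AAS. Efficiency = (treated minus control iron excretion) / theoretical 2:1 output, %; bile/urine split given.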

Rattus norvegicus [6] = assay: Iron clearance in non-iron overloaded Sprague-Dawley rat at 300 umol/kg, po at 3 hrs; assay type: functional
Method in brief: (§4)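 Male Sprague-Dawley rats (400-450 g) with bile-duct cannulation and no iron overload, given a single oral 300 µmol/kg dose. Bile collected at 3 h intervals for up to 48 h. Iron measured by flame atomic absorption and reported as µg iron per kg body weight at each interval.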

Rattus norvegicus [7] = assay: Iron-clearing efficiency in non-iron overloaded Sprague-Dawley rat assessed as excretion in bile at 300 umol/kg, po relative to control; assay type: functional; method in brief: as §3
Rattus norvegicus [8] = assay: Iron clearing efficiency in non-iron overloaded Sprague-Dawley rat at 300 umol/kg, po in presence of 250 mg/kg/dose sodium benzoate; assay type: functional
Method in brief: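 Bile-duct-cannulated rats given the chelator orally at 300 µmol/kg. Sodium benzoate in distilled water, 250 mg/kg/dose sc, given 0.5 h before the chelator and then hourly for five more doses. Iron in bile and urine measured by flame AAS. Efficiency = (treated minus control iron excretion) / theoretical output for a 2:1 complex, as percent.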

[9] = Distribution in plasma in non-iron overloaded Sprague-Dawley rat at 300 umol/kg, sc after 0.5 hrs; assay type: ADME, organism-based; method in brief: as §1
[10] = Ratio of iron clearing efficiency in iron-overloaded Cebus apella to non-iron-overloaded Sprague-Dawley rat; assay type: functional
Method in brief: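 Performance ratio = mean ICE in iron-overloaded primates divided by mean ICE in non-overloaded rats.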

Kidney [11] = assay: Distribution in kidney in non-iron overloaded Sprague-Dawley rat at 300 umol/kg, sc after 2 hrs; assay type: ADME, organism-based; conditions: in vivo; method in brief: as §1
Plasma [12] = assay: Distribution in plasma in non-iron overloaded Sprague-Dawley rat assessed as decrease in concentration at 300 umol/kg, sc after 2 hrs; assay type: ADME, organism-based; design: scale not given: the % may be the effect or the level left; conditions: in vivo; method in brief: as §1
Plasma [13] = assay: Distribution in plasma in non-iron overloaded Sprague-Dawley rat assessed as decrease in concentration at 300 umol/kg, sc after 4 hrs; assay type: ADME, organism-based; design: scale not given: the % may be the effect or the level left; conditions: in vivo; method in brief: as §1
[14] = Partition coefficient, log P in TRIS buffer at pH 7.4; assay type: physicochemical
Method in brief: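 Shake-flask direct method in TRIS buffer, pH 7.4. Reported as log of the fraction in the octanol layer (log Papp).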

Rattus norvegicus [15] = assay: Iron-clearing efficiency in non-iron overloaded Sprague-Dawley rat at 300 umol/kg, po relative to control; assay type: functional; method in brief: as §3
[16] = Distribution in pancreas per wet weight in non-iron overloaded Sprague-Dawley rat at 300 umol/kg, sc after 2 hrs; conditions: in vivo
Plasma [17] = assay: Distribution in plasma in non-iron overloaded Sprague-Dawley rat assessed as decrease in concentration at 300 umol/kg, sc after 1 hr; assay type: ADME, organism-based; design: scale not given: the % may be the effect or the level left; conditions: in vivo; method in brief: as §1
Sapajus apella [18] = assay: Iron-clearing efficiency in iron-loaded Cebus apella at 75 umol/kg, po relative to control; assay type: functional; method in brief: as §2
Liver [19] = assay: Distribution in liver in non-iron overloaded Sprague-Dawley rat at 300 umol/kg, sc after 1 hr; assay type: ADME, organism-based; conditions: in vivo; method in brief: as §1
Liver [20] = assay: Distribution in liver in non-iron overloaded Sprague-Dawley rat at 300 umol/kg, sc after 0.5 hrs; assay type: ADME, organism-based; conditions: in vivo; method in brief: as §1
Kidney [21] = assay: Distribution in kidney in non-iron overloaded Sprague-Dawley rat at 300 umol/kg, sc after 0.5 hrs; assay type: ADME, organism-based; conditions: in vivo; method in brief: as §1
Rattus norvegicus [22] = assay: Iron-clearing efficiency in non-iron overloaded Sprague-Dawley rat assessed as excretion in urine after 48 hrs at 300 umol/kg, po relative to control; assay type: functional; method in brief: as §3
Rattus norvegicus [23] = assay: Iron-clearing efficiency in non-iron overloaded Sprague-Dawley rat assessed as excretion in bile at 300 umol/kg, po after 48 hrs relative to control; assay type: functional; method in brief: as §3
Rattus norvegicus [24] = assay: Iron-clearing efficiency in non-iron overloaded Sprague-Dawley rat at 300 umol/kg, po after 48 hrs relative to control; assay type: functional; method in brief: as §3
Rattus norvegicus [25] = assay: Iron clearance in non-iron overloaded Sprague-Dawley rat at 300 umol/kg, po at 6 hrs; assay type: functional; method in brief: as §4

Compound	Drug uptake (Kidney [1]) [nmol/g]	Activity (Sapajus apella [2]) [%]	Drug uptake (Kidney [3]) [nmol/g]	Activity (Sapajus apella [4]) [%]	Activity (Rattus norvegicus [5]) [%]	Activity (Rattus norvegicus [6]) [µg/kg]	Activity (Rattus norvegicus [7]) [%]	concentration at 0.5 h [9] [µM]	Ratio [10]	Drug uptake (Kidney [11]) [nmol/g]	Activity (Plasma [12]) [%]	Activity (Plasma [13]) [%]	Drug uptake [16] [nmol/g]	Activity (Plasma [17]) [%]	Drug uptake (Liver [19]) [nmol/g]	Drug uptake (Liver [20]) [nmol/g]	Drug uptake (Kidney [21]) [nmol/g]	further results
C[C@]1(C(=O)[O-])CSC(c2ccc(O)cc2O)=N1.[Na+] [DEFERITRIN SODIUM]	179	12	27	88	0	68	100	–	–	–	–	–	–	–	–	–	–	Activity (Rattus norvegicus [8]): 12%
COCCOCCOCCOc1ccc(O)c(C2=N[C@@](C)(C(=O)[O-])CS2)c1.[Na+]	435	44	116	56	2	388	98	324	1	321	54	82	30	39	315	483	643	logD [14]: -1.27; Activity (Rattus norvegicus [15]): 8%; Activity (Sapajus apella [18]): 8.1%
C[C@]1(C(=O)[O-])CSC(c2cc(O)ccc2O)=N1.[Na+]	–	12	–	88	1	–	99	–	12.6	–	–	–	–	–	–	–	–	–
COCCOCCOCCOc1ccc(C2=N[C@@](C)(C(=O)O)CS2)c(O)c1	252	4	34	96	10	183	90	194	–	41	92	97	30	28	315	339	368	Activity (Rattus norvegicus [8]): 8.8%
COc1ccc(O)c(C2=N[C@@](C)(C(=O)[O-])CS2)c1.[Na+]	–	6	–	94	5	–	95	–	3	–	–	–	–	–	–	–	–	–
COc1cccc(C2=N[C@@](C)(C(=O)[O-])CS2)c1O.[Na+]	–	9	–	91	–	–	–	–	1.8	–	–	–	–	–	–	–	–	Activity (Rattus norvegicus [22]): 1%; Activity (Rattus norvegicus [23]): 99%; Activity (Rattus norvegicus [24]): 12.4%
COCCOCCOCCOc1cccc(C2=N[C@@](C)(C(=O)[O-])CS2)c1O.[Na+]	259	28	90	72	–	–	–	62	2.3	145	61	79	16	26	318	242	280	Activity (Rattus norvegicus [22]): 5%; Activity (Rattus norvegicus [25]): 287 µg/kg; logD [14]: -1.22; Activity (Rattus norvegicus [23]): 95%; Activity (Rattus norvegicus [24]): 10.6%; Activity (Sapajus apella [18]): 24.5%
C[C@]1(C(=O)[O-])CSC(c2cccc(O)c2O)=N1.[Na+]	–	17	–	83	2	–	98	–	5	–	–	–	–	–	–	–	–	Activity (Rattus norvegicus [15]): 4.6%
COc1ccc(C2=N[C@@](C)(C(=O)[O-])CS2)c(O)c1.[Na+]	–	9	–	91	2	–	98	–	–	–	–	–	–	–	–	–	–	–
